Laboratory results reported in PubChem BioAssay AID651572 (The Scripps Research Institute Molecular Screening Center, 2012).
Screen size: about 360,000 compounds; about 950 (0.26%) were called active. The sample holds actives, similar compounds and a random draw of the others, so the mix is not that of the screen. Values without a mark were called inactive.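 The calls were made as follows: active = inhibition above a per-plate limit, mean inhibition of low control wells plus 3 SD (cut at about 25% in these data); inactive = the rest.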

molecular target: ADP-ribosylation factor GTPase-activating protein 1 (Rattus norvegicus) (UniProt Q62848); assay: blockers of ARFGAP1-stimulated ARF1 GTP hydrolysis – biochemical, fluorescence polarization, GDP tracer, primary screen (AID 651572); conditions: GDP FP detection, at 16.5 µM, active compounds read high;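 also: 0% = DMSO wells with enzyme and 100% = wells lacking Arfgap1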
Sequence (Q62848 1-136 limits assumed): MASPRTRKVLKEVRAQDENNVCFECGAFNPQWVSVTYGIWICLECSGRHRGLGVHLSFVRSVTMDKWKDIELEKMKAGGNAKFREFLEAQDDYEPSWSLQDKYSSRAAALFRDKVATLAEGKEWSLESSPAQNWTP
Outline: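 Material – truncated rat Arfgap1 GAP domain · Buffer or medium – HEPES-based buffer, pH 7.5 · Reagent – human ARF1(Δ1-17)-GTP substrate · Dosing – 16.5 µM single point, 1.26% DMSO · Schedule – GTP hydrolysis reaction 2 h at 25 °C · Technique – GDP detection by fluorescence polarization · Benchmarks – No-Arfgap1 wells (100%) versus DMSO full-reaction wells (0%) · Repeats – single replicate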

| Structure (SMILES) | inhibition |
| --- | --- |
| CCO[C@@H]1OC(C(N)=O)=C[C@H](c2ccc(Br)cc2)[C@H]1CCCO | 37% (active) |
| COc1ccccc1OCC(=O)OCc1cc(-c2ccco2)on1 | -14.7% |
| CC(=O)Nc1ccc(S(=O)(=O)Nc2nccc(/C=C/c3ccccc3F)n2)cc1 | -5.08% |
| COc1ccc(-c2cc3nc(NCCOc4ccccc4)ccn3n2)cc1 | 22.7% |
| CN1C(=O)C(Br)(Br)CC1c1cccnc1 (stereo not drawn) | 15.5% |
| CCc1cccc(NC(=O)C2CCCN(S(=O)(=O)c3ccc4[nH]c(=O)ccc4c3)C2)c1 (stereo not drawn) | -1.05% |
| COC(=O)C1=C(C)N(Cc2ccc(F)cc2)C(=S)NC1c1cccc(Cl)c1 (stereo not drawn) | 0.22% |
| CCNS(=O)(=O)c1ccc(NC(=O)c2cncc(Br)c2)cc1 | -3.5% |
| COc1ccc(C(CNC(=O)c2cccc(NS(=O)(=O)c3ccc(C)c(F)c3)c2)N2CCCC2)cc1 (stereo not drawn) | 16.5% |
| NC(c1csc(NC(=O)Nc2cccc(C(F)(F)F)c2)n1)C1CCCCC1 (stereo not drawn) | 10.7% |
| COc1ccc(Cl)cc1NC(=O)Cn1nc(-c2ccc(C)cc2)n(C)c1=S | 41.6% (active) |
| COc1ccccc1-c1ccc([C@@H]2C[C@H]3[C@H](CON3C)CN2S(=O)(=O)c2cc(Cl)cc(Cl)c2)cc1 | 5.63% |
| CC(=O)C1=C(C)N(Cc2ccc(Cl)cc2)C(=S)NC1c1ccc(F)cc1 (stereo not drawn) | -8.75% |
| Cc1ccc2nc(SCC(=O)N3CC(C)OC(C)C3)nc(=O)n2c1 (stereo not drawn) | 83.6% (active) |
| Cc1ccc2nc(N3C(=O)C(O)=C(C(=O)c4ccco4)C3c3cccc(O)c3)sc2c1 (stereo not drawn) | 28.5% (active) |
| COc1ccc(C)cc1NC(=O)CSc1ccc(Cl)cc1 | -5.43% |
| N#Cc1cccc(C(=O)NCC2CCN(C(=O)C(=O)c3cc4ccccc4o3)CC2)c1 | 8.35% |
| O=C(CCc1ccccc1)Nc1ncc([N+](=O)[O-])s1 | 29% (active) |
| C=CCN=C1NC(c2ccccc2)C(C(=O)OC)=C(C)N1Cc1ccc(C(F)(F)F)cc1 (stereo not drawn) | 7.52% |
| COC(=O)C1=C(C)N(Cc2ccccc2C(F)(F)F)C(=NCc2ccc(C(F)(F)F)cc2)NC1c1ccc(F)cc1 (stereo not drawn) | 16.5% |
| O=C(N[C@H](C(=O)N1CCC[C@H]1C(=O)NCCc1ccccc1Cl)c1ccccc1)c1ccccc1 | 0.74% |
| O=C(NCc1ccccc1)[C@H]1CCCN1C(=O)[C@H]1CCCN1C(=O)c1cc(F)cc(F)c1 | -2.81% |

| Structure (SMILES) | inhibition |
| --- | --- |
| Nc1ccn([C@@H]2O[C@H](C(=O)N[C@H]3CCCCNC3=O)[C@@H](O)[C@H]2O)c(=O)n1 | -7.26% |
| C[C@H](O)[C@@H]1C(=O)N2CCc3c([nH]c4c(-c5ccc6c(c5)OCO6)cccc34)[C@@H]2C[C@@H]1N(C)C(=O)c1ccco1 | 1.71% |
| CN[C@H]1C[C@H]2c3[nH]c4c(-c5ccccc5)cccc4c3CCN2C(=O)[C@H]1[C@H](C)O | 6.11% |
| COC(=O)C1=C(C)N(Cc2ccc(C(F)(F)F)cc2)C(=NCc2ccccc2)NC1c1ccccc1C(F)(F)F (stereo not drawn) | 9.08% |
| COc1ccc(C(O)c2nc(-c3ccc(OC)nc3)cs2)cc1 (stereo not drawn) | 6.07% |
| COC(=O)C1=C(C)N(Cc2cccc(C(F)(F)F)c2)C(=NCc2cccc(C(F)(F)F)c2)NC1c1ccccc1C(F)(F)F (stereo not drawn) | 18.5% |
| CCOC(=O)/C=C/c1ccccc1O | 1.41% |
| CCOC(=O)c1ccc(NC(=O)c2c(NCc3ccccc3)[nH]c(=O)[nH]c2=O)cc1 | -10.9% |
| COc1ccc(/C=C2\SC(=S)N(CCCC(=O)NC3CCCC3)C2=O)cc1OC | 25.1% (active) |
| COc1ccc(SSc2ccc(OC)cc2C(=O)O)c(C(=O)O)c1 | -0.05% |
| CCCCCCCCN1C(=O)[C@@H](CC(=O)N2CCN(C(=O)OCC)CC2)C[C@@]2(C(=O)OC)C1=C[C@H](C1CCCC1)O[C@@H]2C | -12.9% |
| COC(=O)CCc1sc(Nc2ccc(Br)cc2)nc1-c1ccc(OC)cc1 | 7.69% |
| COc1ccccc1Cc1c(-c2ccc(F)cc2)nc2ccc(C)cn12 | 4.94% |
| Cc1cc(S(=O)(=O)N2CCOCC2)ccc1OCC(=O)Nc1cccc(C(F)(F)F)c1 | 2.22% |
| COC(=O)c1c(-c2ccc(OC)cc2)c2c(c3c4cc(OC)ccc4n(S(=O)(=O)c4ccc(F)cc4)c13)C(=O)N(C)C2 | -3.49% |
| COC(=O)c1cc2c(c3c4ccccc4n(S(=O)(=O)c4cccc(C)c4)c13)C(=O)N(Cc1ccccc1)C2 | 46.8% (active) |
| COc1ccc(C(CNC(=O)c2cccc(S(=O)(=O)Nc3ccccc3Cl)c2)N2CCOCC2)cc1 (stereo not drawn) | 27% (active) |
| Cc1ccc2nc(SCC(=O)N3CCN(c4ccccc4)CC3)nc(=O)n2c1 | 22.7% |
| Cc1ccc2nc(-c3ccc(CN4CCC(n5cc(-c6ccccc6)[nH]c5=O)CC4)cc3)c(-c3ccccc3)nc2c1 | 8.03% |
| COc1ccc(-c2ccccc2C2Cc3nnccc3CN2C(=O)Nc2ccccc2)cc1 (stereo not drawn) | 0.85% |
| Nc1ncnc2c1ncn2[C@@H]1O[C@H](C(=O)N[C@@H](CCc2ccccc2)C(=O)N2CCCN(Cc3cccs3)CC2)[C@@H](O)[C@H]1O | -6.61% |
